Reference: ChEMBL document CHEMBL4038284, “Synthesis of novel quinoline-based 4,5-dihydro-1H-pyrazoles as potential anticancer, antifungal, antibacterial and antiprotozoal agents” (Eur J Med Chem, 2017)
Activity calls are given as the source filed them. No cut-off for these calls is given here.

Columns and labels:
BT-549 = experiment: Growth inhibition of human BT549 cells at 10 uM incubated for 48 hrs by sulforhodamine B assay; type: functional, cell-based
Method in brief: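 NCI 60-cell-line screen at a single 10 µM dose. Cells in RPMI-1640 with 5% FBS and 2 mM L-glutamine, pre-incubated 24 h, then treated for 48 h at 37 °C. TCA fixation, sulforhodamine B staining, absorbance at 515 nm. Percentage growth calculated against time-zero and untreated controls.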

SK-MEL-2 = experiment: Growth inhibition of human SK-MEL-2 cells at 10 uM incubated for 48 hrs by sulforhodamine B assay; type: functional, cell-based
Method in brief: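 NCI-60 single-dose screen at 10 µM for 48 h. Cells were grown in RPMI-1640 with 5% FBS and 2 mM L-glutamine and preincubated 24 h before compound. Time-zero plates were TCA-fixed at compound addition. After exposure, cells were TCA-fixed, stained with SRB and read at 515 nm. Percentage growth was calculated against time-zero and untreated-control absorbances.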

LOX IMVI = experiment: Growth inhibition of human LOXIMVI cells at 10 uM incubated for 48 hrs by sulforhodamine B assay; type: functional, cell-based
Method in brief: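 NCI 60-line panel, single 10 μM dose. Cells were grown in RPMI-1640 with 5% FBS and 2 mM L-glutamine and pre-incubated 24 h before compound addition (DMSO stock). Exposure was 48 h at 37 °C, 5% CO2. Cells were fixed with cold TCA (10% final), stained with 0.4% SRB, bound dye dissolved in 10 mM Tris base, A515 read. Growth was taken relative to time-zero and untreated control plates.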

Candida albicans = experiment: Growth inhibition of Candida albicans ATCC 10231 at 31.25 ug/ml incubated for 48 hrs under dark condition by broth microdilution method relative to control; type: functional; details: ATCC 10231, 48 h, read-out: GI
Method in brief: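 CLSI M27-A3 broth microdilution in RPMI-1640, DMSO ≤1%. Inoculum 1-5 × 10^3 CFU/mL. Incubated 48 h at 30 °C, dark. % inhibition = 100 − (OD405 test − sterility control)/(OD405 growth control − sterility control), with growth and sterility control wells. Triplicate.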

| SMILES | growth inhibition (GI) (BT-549) | growth inhibition (GI) (SK-MEL-2) | growth inhibition (GI) (LOX IMVI) | inhibition of growth at 31.25 µg/mL (Candida albicans) |
| --- | --- | --- | --- | --- |
| Clc1ccc(C2=NN(c3ccccc3)C(c3cccc(Nc4ccnc5cc(Cl)ccc45)c3)C2)cc1 (stereo not drawn) | inactive | inactive | inactive | 4.92% |
| COc1cc(C2=NN(c3ccc(Cl)cc3)C(c3cccc(Nc4ccnc5cc(Cl)ccc45)c3)C2)cc(OC)c1OC (stereo not drawn) | inactive | inactive | inactive | 8.05% |
